Data taken from ChEMBL document CHEMBL3085645, “Design, synthesis and biological evaluation of phosphorodiamidate prodrugs of antiviral and anticancer nucleosides” (Eur J Med Chem, 2013).

What was measured:
[1] = system: Human immunodeficiency virus 2; experiment: Antiviral activity against HIV2 ROD infected in human CEM cells assessed as virus-induced giant cell formation after 4 days by microscopic analysis; format: functional, organism-based; details: Human immunodeficiency virus 2, ISOLATE ROD, CCRF-CEM, 96 h
How it was run: (§1)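 CEM cells (∼3 × 10^5 cells/cm3) infected with 100 CCID50/mL of HIV-1(IIIB) or HIV-2(ROD), seeded into wells with compound dilutions. Giant cell formation examined microscopically after 4 days at 37 °C.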

CCRF-CEM [2] = experiment: Cytostatic activity against human CEM cells assessed as growth inhibition after 3 days by particle counting analysis; format: functional, cell-based; details: 72 h
How it was run: (§2)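 Tumor cells seeded and exposed to a range of compound concentrations. Cell number counted with a particle counter after 2 days (L1210, L1210/TK) or 3 days (CEM, CEM/TK, HeLa, HeLa TK, Caco-2, Colo-320).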

CCRF-CEM [3] = experiment: Cytotoxicity against human CEM cells; format: cell-based
HeLa [4] = experiment: Cytostatic activity against human HeLa cells assessed as growth inhibition after 3 days by particle counting analysis; format: functional, cell-based; details: 72 h; how it was run: as §2
[5] = system: Human immunodeficiency virus 1; experiment: Antiviral activity against HIV1 3B infected in human CEM cells assessed as virus-induced giant cell formation after 4 days by microscopic analysis; format: functional, organism-based; details: Human immunodeficiency virus 1, 3B, CCRF-CEM, 96 h; how it was run: as §1
L1210 [6] = experiment: Cytostatic activity against mouse L1210 cells assessed as growth inhibition after 2 days by particle counting analysis; format: functional, cell-based; details: L1210, 48 h; how it was run: as §2
L1210 [7] = experiment: Cytostatic activity against thymidine kinase-deficient mouse L1210 cells assessed as growth inhibition after 2 days by particle counting analysis; format: functional, cell-based; details: L1210, 48 h; how it was run: as §2
COLO 320 = experiment: Cytostatic activity against human COLO320 cells assessed as growth inhibition after 3 days by particle counting analysis; format: functional, cell-based; details: COLO 320, 72 h; how it was run: as §2
CCRF-CEM [8] = experiment: Cytostatic activity against thymidine kinase-deficient human CEM cells assessed as growth inhibition after 3 days by particle counting analysis; format: functional, cell-based; details: 72 h; how it was run: as §2
Caco-2 = experiment: Cytostatic activity against human Caco2 cells assessed as growth inhibition after 3 days by particle counting analysis; format: functional, cell-based; details: Caco-2, 72 h; how it was run: as §2
HeLa [9] = experiment: Cytostatic activity against thymidine kinase-deficient human HeLa cells assessed as growth inhibition after 3 days by particle counting analysis; format: functional, cell-based; details: 72 h; how it was run: as §2
Human alphaherpesvirus 2 = experiment: Antiviral activity against Herpes simplex virus 2 G infected in HEL cells assessed as inhibition of virus-induced cytopathicity; format: functional, organism-based; details: Human alphaherpesvirus 2, strain G
Felid alphaherpesvirus 1 = experiment: Antiviral activity against Feline herpesvirus infected in cat CRFK cells assessed as inhibition of virus-induced cytopathicity; format: functional, organism-based; details: Felid alphaherpesvirus 1, CRFK
[10] = Prodrug conversion assessed as carboxypeptidase Y (unknown origin)-mediated (S)-2-((((2R,3S,4R,5R)-5-(5-amino-4-carbamoyl-1H-imidazol-1-yl)-3,4-dihydroxytetrahydrofuran-2-yl)methoxy)oxidophosphorylamino)propanoate formation at 4.8 mg measured after 24 hrs by 31P-NMR analysis; format: ADME; details: human
How it was run: (§3)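 Prodrug incubated with carboxypeptidase Y in d6-acetone/Trizma buffer (pH 7.6); conversion followed over time by 31P NMR.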

Human alphaherpesvirus 1 [11] = experiment: Antiviral activity against Herpes simplex virus 1 KOS infected in HEL cells assessed as inhibition of virus-induced cytopathicity; format: functional, organism-based; details: Human alphaherpesvirus 1, KOS
[12] = Cytotoxicity against HEL cells; format: cell-based; details: human
Human alphaherpesvirus 1 [13] = experiment: Antiviral activity against acyclovir-resistant thymidine kinase-deficient Herpes simplex virus 1 KOS infected in HEL cells assessed as inhibition of virus-induced cytopathicity; format: functional, organism-based; details: Human alphaherpesvirus 1, KOS
[14] = Chemical stability in d6 acetone/trizma buffer at 4.8 mg in absence of carboxypeptidase Y; format: physicochemical
How it was run: (§4)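 Prodrug kept in d6-acetone plus Trizma buffer (pH 7.6) without carboxypeptidase Y; integrity followed by 31P NMR.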

Hepatitis C virus = experiment: Antiviral activity against Hepatitis C virus genotype 1b infected in human HuH7 cells assessed as inhibition of viral replication; format: functional, organism-based, Hepacivirus hominis; details: Huh-7, read-out: EC50
[15] = Prodrug conversion assessed as carboxypeptidase Y (unknown origin)-mediated (8S)-1-(2-amino-6-oxo-1,6-dihydro-9H-purin-9-yl)-8-methyl-6-oxido-2,5-dioxa-7-aza-6-phosphanonan-9-oate 6-oxide formation at 5 mg measured after 7.5 hrs by 31P-NMR analysis; format: ADME; details: human; how it was run: as §3
[16] = Chemical stability in d6 acetone/trizma buffer at 5 mg in absence of carboxypeptidase Y; format: physicochemical; how it was run: as §4
MT4 = experiment: Cytotoxicity against human MT4 cells assessed as cell viability by propidium iodide staining-based cell counting analysis
How it was run: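 MT-4 cultures, untreated or treated, were counted on an automated cell counter. Total and dead cells were enumerated by propidium iodide-based assay.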

[17] = Prodrug conversion assessed as carboxypeptidase Y (unknown origin)-mediated metabolite formation lacking one ester moiety at 5 mg measured every 5 mins for 24 hrs by 31P-NMR analysis; format: ADME; details: human; how it was run: as §3
[18] = system: Human immunodeficiency virus 1; experiment: Antiviral activity against HIV1 infected in human MT4 cells assessed as p24 production after 3 days; details: Human immunodeficiency virus 1, MT4, 72 h

Structure (SMILES) | EC50 [1] | IC50 (CCRF-CEM [2]) | CC50 (CCRF-CEM [3]) | IC50 (HeLa [4]) | EC50 [5] | IC50 (L1210 [6]) | IC50 (L1210 [7]) | IC50 (COLO 320) | IC50 (CCRF-CEM [8]) | IC50 (Caco-2) | IC50 (HeLa [9]) | further results
Nc1ncnc2c1ncn2[C@H]1CC[C@@H](CO)O1 | 2.8 µM | > 250 µM | > 250 µM | > 250 µM | 7.2 µM | > 250 µM |  |  |  |  |  | 
Cc1cn([C@H]2C=C[C@@H](COP(=O)(N[C@@H](C)C(=O)OCc3ccccc3)N[C@@H](C)C(=O)OCc3ccccc3)O2)c(=O)[nH]c1=O | 0.096 µM | 92 µM |  | 116 µM | 0.14 µM | 8.9 µM | 7.4 µM | 133 µM | 46 µM | 241 µM | 29 µM | 
Cc1cn([C@H]2C=C[C@@H](COP(=O)(N[C@@H](C)C(=O)OC3CCCCC3)N[C@@H](C)C(=O)OC3CCCCC3)O2)c(=O)[nH]c1=O | 0.38 µM | 73 µM |  | 96 µM | 0.15 µM | 29 µM | 25 µM |  | 54 µM | 135 µM | 36 µM | 
Cc1cn([C@H]2C=C[C@@H](COP(=O)(N[C@@H](C)C(=O)OCC(C)(C)C)N[C@@H](C)C(=O)OCC(C)(C)C)O2)c(=O)[nH]c1=O | 0.14 µM | 96 µM |  | 110 µM | 0.09 µM | 47 µM | 23 µM | 30 µM | 37 µM | 174 µM | 53 µM | 
C[C@H](NP(=O)(N[C@@H](C)C(=O)OCC(C)(C)C)OC[C@@H]1CC[C@H](n2cnc3c(N)ncnc32)O1)C(=O)OCC(C)(C)C | 0.049 µM | 36 µM | 35 µM |  | 0.1 µM | 76 µM |  |  |  |  |  | 
CC(=O)Nc1ccn([C@H]2CS[C@@H](CO)O2)c(=O)n1 |  | > 250 µM |  | 242 µM |  | > 250 µM | > 250 µM | ≥ 250 µM | > 250 µM | > 250 µM | > 250 µM | 
CC(=O)Nc1ccn([C@H]2CS[C@@H](COP(=O)(N[C@@H](C)C(=O)OCc3ccccc3)N[C@@H](C)C(=O)OCc3ccccc3)O2)c(=O)n1 |  | 120 µM |  | 155 µM |  |  |  | > 250 µM |  | ≥ 250 µM |  | 
C[C@H](NP(=O)(N[C@@H](C)C(=O)OCc1ccccc1)OC[C@H]1O[C@@H](n2ccc(N)nc2=O)CS1)C(=O)OCc1ccccc1 | > 50 µM | 116 µM |  | 93 µM | > 50 µM | 86 µM | 57 µM | 85 µM | 106 µM | 87 µM | 38 µM | 
C[C@H](NP(=O)(N[C@@H](C)C(=O)OCC(C)(C)C)OC[C@H]1O[C@@H](n2cnc(C(N)=O)c2N)[C@H](O)[C@@H]1O)C(=O)OCC(C)(C)C |  | > 250 µM |  | > 250 µM |  | > 250 µM |  |  |  |  | > 250 µM | EC50 (Human alphaherpesvirus 2): > 100 µM; EC50 (Felid alphaherpesvirus 1): > 100 µM; Drug metabolism [10]: Not Active; EC50 (Human alphaherpesvirus 1 [11]): > 100 µM; MCC [12]: > 100 µM; EC50 (Human alphaherpesvirus 1 [13]): > 100 µM
Cc1cn([C@H]2C[C@H](N=[N+]=[N-])[C@@H](COP(=O)(N[C@@H](C)C(=O)OCc3ccccc3)N[C@@H](C)C(=O)OCc3ccccc3)O2)c(=O)[nH]c1=O | 0.03 µM |  | 30 µM |  | 0.0092 µM |  |  |  |  |  |  | 
C[C@H](NP(=O)(N[C@@H](C)C(=O)OCc1ccccc1)OCCOCn1cnc2c(=O)[nH]c(N)nc21)C(=O)OCc1ccccc1 |  |  |  |  |  |  |  |  |  |  |  | Stability [14]: Stable; EC50 (Human alphaherpesvirus 2): 16 µM; EC50 (Hepatitis C virus): > 100 µM; EC50 (Felid alphaherpesvirus 1): > 100 µM; Drug metabolism [15]: Active; EC50 (Human alphaherpesvirus 1 [11]): 18 µM; MCC [12]: > 100 µM; Stability [16]: Stable; CC50 (MT4): 34.9 µM; EC50 (Human alphaherpesvirus 1 [13]): 25 µM; Drug metabolism [17]: Active; EC50 [18]: 2.01 µM
C[C@H](NP(=O)(N[C@@H](C)C(=O)OCC(C)(C)C)OCCOCn1cnc2c(=O)[nH]c(N)nc21)C(=O)OCC(C)(C)C |  |  |  |  |  |  |  |  |  |  |  | EC50 (Human alphaherpesvirus 2): 40 µM; EC50 (Hepatitis C virus): > 100 µM; EC50 (Felid alphaherpesvirus 1): > 100 µM; EC50 (Human alphaherpesvirus 1 [11]): 33 µM; MCC [12]: > 100 µM; CC50 (MT4): 82.8 µM; EC50 (Human alphaherpesvirus 1 [13]): 20 µM; EC50 [18]: 4.07 µM
Nc1nc(NC2CC2)c2ncn([C@H]3C=C[C@@H](CO)C3)c2n1 [ABACAVIR] | 18 µM | > 250 µM | > 250 µM | 170 µM | 23 µM | > 250 µM |  |  |  |  |  | 
Nc1nc2c(ncn2COCCO)c(=O)[nH]1 [ACYCLOVIR] |  |  |  |  |  |  |  |  |  |  |  | EC50 (Felid alphaherpesvirus 1): > 100 µM; EC50 (Human alphaherpesvirus 1 [11]): 0.23 µM; MCC [12]: > 100 µM; CC50 (MT4): > 250 µM; EC50 (Human alphaherpesvirus 1 [13]): 23 µM; EC50 [18]: > 250 µM
Nc1ccn([C@@H]2CS[C@H](CO)O2)c(=O)n1 [LAMIVUDINE] | 0.18 µM | > 250 µM | > 250 µM | > 250 µM | 0.099 µM | > 250 µM | > 250 µM | > 250 µM | > 250 µM | > 250 µM | > 250 µM | 
Cc1cn([C@H]2C=C[C@@H](CO)O2)c(=O)[nH]c1=O [STAVUDINE] | 0.58 µM |  |  | > 250 µM | 0.39 µM |  | ≥ 250 µM | 159 µM | > 250 µM | > 250 µM | > 250 µM | 
Cc1cn([C@H]2C[C@H](N=[N+]=[N-])[C@@H](CO)O2)c(=O)[nH]c1=O [ZIDOVUDINE] | 0.067 µM |  | > 250 µM |  | 0.012 µM |  |  |  |  |  |  | 
